From ChEMBL document CHEMBL1275468, “Plasmid-mediated qnrB2 and carbapenemase gene bla(KPC-2) carried on the same plasmid in carbapenem-resistant ciprofloxacin-susceptible Enterobacter cloacae isolates” (2008)

Columns and labels:
Type in all cases: functional
Enterobacter cloacae [1] = test: Antimicrobial activity against Enterobacter cloacae isolate 656 containing PFGE genetic clone A expressing beta-lactamase KPC-2 and SHV-12 gene by Etest in presence of beta-lactamase inhibitor Tazobactam
Procedure, shortened: (§1)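 Clinical carbapenem-resistant, blaKPC-2-carrying E. cloacae isolates; MIC read by Etest. Clonal relatedness typed by PFGE after SpeI (20 U) digestion of genomic DNA on a CHEF-DR III system. qnr genes, and aac(6′)-Ib-cr by PCR with BtsCI digestion, detected from cell-lysate templates.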

Enterobacter cloacae [2] = test: Antimicrobial activity against Enterobacter cloacae isolate 649 containing PFGE genetic clone B expressing qnrB2 and beta-lactamase KPC-2 and SHV-12 gene by Etest in presence of beta-lactamase inhibitor Tazobactam; procedure, shortened: as §1
Enterobacter cloacae [3] = test: Antimicrobial activity against Enterobacter cloacae isolate 658 containing PFGE genetic clone B expressing qnrB2 and beta-lactamase KPC-2 and SHV-12 gene by Etest in presence of beta-lactamase inhibitor Tazobactam; procedure, shortened: as §1
Enterobacter cloacae [4] = test: Antimicrobial activity against Enterobacter cloacae isolate 781 containing PFGE genetic clone B expressing qnrB2 and beta-lactamase KPC-2 and SHV-12 gene by Etest in presence of beta-lactamase inhibitor Tazobactam; procedure, shortened: as §1
Enterobacter cloacae [5] = test: Antimicrobial activity against Enterobacter cloacae isolate 837 containing PFGE genetic clone B expressing qnrB2 and beta-lactamase KPC-2 and SHV-12 gene by Etest in presence of beta-lactamase inhibitor Tazobactam; procedure, shortened: as §1
Enterobacter cloacae [6] = test: Antimicrobial activity against Enterobacter cloacae isolate 4469 containing PFGE genetic clone C expressing qnrB2 and beta-lactamase KPC-2 and SHV-12 gene by Etest in presence of beta-lactamase inhibitor Tazobactam
Escherichia coli [7] = test: Antimicrobial activity against Escherichia coli T-622 harboring expressing qnrB2 and beta-lactamase KPC-2 and SHV-12 gene by Etest in presence of beta-lactamase inhibitor Tazobactam
Escherichia coli [8] = test: Antimicrobial activity against Escherichia coli T-625 harboring expressing qnrB2 and beta-lactamase KPC-2 and SHV-12 gene by Etest in presence of beta-lactamase inhibitor Tazobactam
Escherichia coli [9] = test: Antimicrobial activity against Escherichia coli T-781 harboring expressing qnrB2 and beta-lactamase KPC-2 and SHV-12 gene by Etest in presence of beta-lactamase inhibitor Tazobactam
Escherichia coli [10] = test: Antimicrobial activity against Escherichia coli GeneHogs by Etest in presence of beta-lactamase inhibitor Tazobactam
Procedure, shortened: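 Recipient is E. coli GeneHogs (recA1), electroporated with plasmid DNA from clinical isolates. Transformants were selected on LB agar with 100 μg/ml ampicillin and PCR-screened for blaKPC, blaSHV and qnr genes. MIC read by Etest.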

Enterobacter cloacae [11] = test: Antimicrobial activity against Enterobacter cloacae isolate 1 containing PFGE genetic clone A expressing qnrB2 and beta-lactamase KPC-2 and SHV-12 gene by Etest
Enterobacter cloacae [12] = test: Antimicrobial activity against Enterobacter cloacae isolate 18 containing PFGE genetic clone A expressing qnrB2 and beta-lactamase KPC-2 and SHV-12 gene by Etest
Enterobacter cloacae [13] = test: Antimicrobial activity against Enterobacter cloacae isolate 140 containing PFGE genetic clone A expressing beta-lactamase KPC-2 and SHV-12 gene by Etest
Enterobacter cloacae [14] = test: Antimicrobial activity against Enterobacter cloacae isolate 151 containing PFGE genetic clone A expressing qnrB2 and beta-lactamase KPC-2 gene by Etest
Enterobacter cloacae [15] = test: Antimicrobial activity against Enterobacter cloacae isolate 185 containing PFGE genetic clone A expressing qnrB2 aac(6')-Ib-cr and beta-lactamase KPC-2 and SHV-12 gene by Etest
Enterobacter cloacae [16] = test: Antimicrobial activity against Enterobacter cloacae isolate 293 containing PFGE genetic clone A expressing qnrB2 and beta-lactamase KPC-2 and SHV-12 gene by Etest
Enterobacter cloacae [17] = test: Antimicrobial activity against Enterobacter cloacae isolate 533 containing PFGE genetic clone A expressing qnrB2 and beta-lactamase KPC-2 and SHV-12 gene by Etest
Enterobacter cloacae [18] = test: Antimicrobial activity against Enterobacter cloacae isolate 622 containing PFGE genetic clone A expressing qnrB2 and beta-lactamase KPC-2 and SHV-12 gene by Etest
Enterobacter cloacae [19] = test: Antimicrobial activity against Enterobacter cloacae isolate 625 containing PFGE genetic clone A expressing qnrB2 and beta-lactamase KPC-2 and SHV-12 gene by Etest
Enterobacter cloacae [20] = test: Antimicrobial activity against Enterobacter cloacae isolate 656 containing PFGE genetic clone A expressing beta-lactamase KPC-2 and SHV-12 gene by Etest
Enterobacter cloacae [21] = test: Antimicrobial activity against Enterobacter cloacae isolate 649 containing PFGE genetic clone B expressing qnrB2 and beta-lactamase KPC-2 and SHV-12 gene by Etest
Enterobacter cloacae [22] = test: Antimicrobial activity against Enterobacter cloacae isolate 658 containing PFGE genetic clone B expressing qnrB2 and beta-lactamase KPC-2 and SHV-12 gene by Etest
Enterobacter cloacae [23] = test: Antimicrobial activity against Enterobacter cloacae isolate 781 containing PFGE genetic clone B expressing qnrB2 and beta-lactamase KPC-2 and SHV-12 gene by Etest
Enterobacter cloacae [24] = test: Antimicrobial activity against Enterobacter cloacae isolate 837 containing PFGE genetic clone B expressing qnrB2 and beta-lactamase KPC-2 and SHV-12 gene by Etest
Enterobacter cloacae [25] = test: Antimicrobial activity against Enterobacter cloacae isolate 4469 containing PFGE genetic clone C expressing qnrB2 and beta-lactamase KPC-2 and SHV-12 gene by Etest
Escherichia coli [26] = test: Antimicrobial activity against Escherichia coli T-622 harboring expressing qnrB2 and beta-lactamase KPC-2 and SHV-12 gene by Etest
Procedure, shortened: (§2)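 MIC read by Etest. Strains are E. coli GeneHogs (recA1) transformants. Plasmid DNA from clinical E. cloacae isolates was introduced by electroporation. Transformants were selected on LB agar with 100 μg/ml ampicillin, then PCR-screened for blaKPC, blaSHV and qnr genes.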

Escherichia coli [27] = test: Antimicrobial activity against Escherichia coli T-625 harboring expressing qnrB2 and beta-lactamase KPC-2 and SHV-12 gene by Etest; procedure, shortened: as §2
Escherichia coli [28] = test: Antimicrobial activity against Escherichia coli T-781 harboring expressing qnrB2 and beta-lactamase KPC-2 and SHV-12 gene by Etest; procedure, shortened: as §2
Escherichia coli [29] = test: Antimicrobial activity against Escherichia coli GeneHogs by Etest
Procedure, shortened: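 MIC read by Etest on the plasmid-free electroporation recipient, E. coli GeneHogs (recA1 mutant).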

Enterobacter cloacae [30] = test: Antimicrobial activity against Enterobacter cloacae isolate 1 containing PFGE genetic clone A expressing qnrB2 and beta-lactamase KPC-2 and SHV-12 gene by Etest in presence of beta-lactamase inhibitor Tazobactam; procedure, shortened: as §1
Enterobacter cloacae [31] = test: Antimicrobial activity against Enterobacter cloacae isolate 18 containing PFGE genetic clone A expressing qnrB2 and beta-lactamase KPC-2 and SHV-12 gene by Etest in presence of beta-lactamase inhibitor Tazobactam; procedure, shortened: as §1
Enterobacter cloacae [32] = test: Antimicrobial activity against Enterobacter cloacae isolate 140 containing PFGE genetic clone A expressing beta-lactamase KPC-2 and SHV-12 gene by Etest in presence of beta-lactamase inhibitor Tazobactam; procedure, shortened: as §1
Enterobacter cloacae [33] = test: Antimicrobial activity against Enterobacter cloacae isolate 151 containing PFGE genetic clone A expressing qnrB2 and beta-lactamase KPC-2 gene by Etest in presence of beta-lactamase inhibitor Tazobactam; procedure, shortened: as §1
Enterobacter cloacae [34] = test: Antimicrobial activity against Enterobacter cloacae isolate 185 containing PFGE genetic clone A expressing qnrB2 aac(6')-Ib-cr and beta-lactamase KPC-2 and SHV-12 gene by Etest in presence of beta-lactamase inhibitor Tazobactam; procedure, shortened: as §1
Enterobacter cloacae [35] = test: Antimicrobial activity against Enterobacter cloacae isolate 293 containing PFGE genetic clone A expressing qnrB2 and beta-lactamase KPC-2 and SHV-12 gene by Etest in presence of beta-lactamase inhibitor Tazobactam; procedure, shortened: as §1
Enterobacter cloacae [36] = test: Antimicrobial activity against Enterobacter cloacae isolate 533 containing PFGE genetic clone A expressing qnrB2 and beta-lactamase KPC-2 and SHV-12 gene by Etest in presence of beta-lactamase inhibitor Tazobactam; procedure, shortened: as §1
Enterobacter cloacae [37] = test: Antimicrobial activity against Enterobacter cloacae isolate 622 containing PFGE genetic clone A expressing qnrB2 and beta-lactamase KPC-2 and SHV-12 gene by Etest in presence of beta-lactamase inhibitor Tazobactam; procedure, shortened: as §1
Enterobacter cloacae [38] = test: Antimicrobial activity against Enterobacter cloacae isolate 625 containing PFGE genetic clone A expressing qnrB2 and beta-lactamase KPC-2 and SHV-12 gene by Etest in presence of beta-lactamase inhibitor Tazobactam; procedure, shortened: as §1

CCN1CCN(C(=O)N[C@@H](C(=O)N[C@@H]2C(=O)N3[C@@H]2SC(C)(C)[C@@H]3C(=O)O)c2ccccc2)C(=O)C1=O [PIPERACILLIN]
MIC (Enterobacter cloacae [1]): ≥ 128 µg/mL
MIC (Enterobacter cloacae [2]): ≥ 128 µg/mL
MIC (Enterobacter cloacae [3]): ≥ 128 µg/mL
MIC (Enterobacter cloacae [4]): ≥ 128 µg/mL
MIC (Enterobacter cloacae [5]): ≥ 128 µg/mL
MIC (Enterobacter cloacae [6]): 64 µg/mL
MIC (Escherichia coli [7]): 64 µg/mL
MIC (Escherichia coli [8]): ≥ 128 µg/mL
MIC (Escherichia coli [9]): 64 µg/mL
MIC (Escherichia coli [10]): ≤ 4 µg/mL
MIC (Enterobacter cloacae [11]): ≥ 128 µg/mL
MIC (Enterobacter cloacae [12]): ≥ 128 µg/mL
MIC (Enterobacter cloacae [13]): ≥ 128 µg/mL
MIC (Enterobacter cloacae [14]): ≥ 128 µg/mL
MIC (Enterobacter cloacae [15]): ≥ 128 µg/mL
MIC (Enterobacter cloacae [16]): ≥ 128 µg/mL
MIC (Enterobacter cloacae [17]): ≥ 128 µg/mL
MIC (Enterobacter cloacae [18]): ≥ 128 µg/mL
MIC (Enterobacter cloacae [19]): ≥ 128 µg/mL
MIC (Enterobacter cloacae [20]): ≥ 128 µg/mL
MIC (Enterobacter cloacae [21]): ≥ 128 µg/mL
MIC (Enterobacter cloacae [22]): ≥ 128 µg/mL
MIC (Enterobacter cloacae [23]): ≥ 128 µg/mL
MIC (Enterobacter cloacae [24]): ≥ 128 µg/mL
MIC (Enterobacter cloacae [25]): ≥ 128 µg/mL
MIC (Escherichia coli [26]): ≥ 128 µg/mL
MIC (Escherichia coli [27]): ≥ 128 µg/mL
MIC (Escherichia coli [28]): ≥ 128 µg/mL
MIC (Escherichia coli [29]): ≤ 4 µg/mL
MIC (Enterobacter cloacae [30]): ≥ 128 µg/mL
MIC (Enterobacter cloacae [31]): ≥ 128 µg/mL
MIC (Enterobacter cloacae [32]): ≥ 128 µg/mL
MIC (Enterobacter cloacae [33]): ≥ 128 µg/mL
MIC (Enterobacter cloacae [34]): ≥ 128 µg/mL
MIC (Enterobacter cloacae [35]): ≥ 128 µg/mL
MIC (Enterobacter cloacae [36]): ≥ 128 µg/mL
MIC (Enterobacter cloacae [37]): ≥ 128 µg/mL
MIC (Enterobacter cloacae [38]): ≥ 128 µg/mL
